Experimental data collected from several papers.
Each line is one published result; the experiments were not run side by side.
Sample: Caco-2

Oc1cc(O)c2c(c1)O[C@H](c1ccc(O)c(O)c1)[C@H](O)C2 — Papp B→A (100 µg/mL, 2 h): 0.55 ×10⁻⁶ cm/s
Cc1ccc(N(c2ccc(NC(=O)CN(C)c3ccccc3N3CCCC3=O)cc2)C(C)C)cc1 — Papp B→A: 2.52 ×10⁻⁶ cm/s
O=c1c(-c2ccc(O)cc2)coc2cc(O)ccc12 — Papp B→A (100 µg/mL, 2 h): 4.98 ×10⁻⁶ cm/s
CCCCCCOC(=O)NC(=N)c1ccc(NCc2nc3cc(C(=O)N(CCC(=O)OCC)c4ccccn4)ccc3n2C)cc1 — Papp B→A (5 µM, 2 h): 1.1 ×10⁻⁶ cm/s
N#Cc1ccc(C[C@H](NC(=O)Nc2ccc(F)cc2)C(=O)N2CCc3ccccc32)cc1 — Papp B→A (100 µM, 2 h): 218 ×10⁻⁶ cm/s
O=C(CCc1ccc(O)cc1)c1c(O)cc(O)cc1O[C@@H]1O[C@H](CO)[C@@H](O)[C@H](O)[C@H]1O — Papp B→A (100 µg/mL, 2 h): 5.39 ×10⁻⁶ cm/s
N#Cc1ccc(C[C@H](Nc2c(Nc3ccc(Br)cc3)c(=O)c2=O)C(=O)N2CCc3ccccc32)cc1 — Papp B→A (100 µM, 2 h): 249 ×10⁻⁶ cm/s
Cc1cc(C)c(CNC(=O)c2cc(Cl)c3c(c2C)O[C@@](C)([C@H]2CC[C@H](N(C)C)CC2)O3)c(=O)[nH]1 — Papp B→A (100 µM): 16.3 ×10⁻⁶ cm/s
CC(C)c1nc(N(C)S(C)(=O)=O)nc(-c2ccc(F)cc2)c1/C=C/[C@@H](O)C[C@@H](O)CC(=O)O — Papp B→A (5 µM, 2 h): 14.6 ×10⁻⁶ cm/s
C[C@@H]1O[C@@H](O[C@H]2[C@H](Oc3cc(O)c4c(c3)O[C@H](c3ccc(O)cc3)CC4=O)O[C@H](CO)[C@@H](O)[C@@H]2O)[C@H](O)[C@H](O)[C@H]1O — Papp B→A (100 µg/mL, 2 h): 8.02 ×10⁻⁶ cm/s
C=CC(=O)NC1CCN(c2ncc3ncnc(Nc4ccc(Oc5ccc6c(c5)ncn6C)c(C)c4)c3n2)CC1 — Papp B→A: ~9 ×10⁻⁶ cm/s
N#Cc1ccc(C[C@H](Nc2nnc(-c3ccc(F)cc3)o2)C(=O)N2CCc3ccccc32)cc1 — Papp B→A (100 µM, 2 h): 237 ×10⁻⁶ cm/s
CC(C)NCC(O)COc1cccc2ccccc12 (stereo not shown) — Papp B→A (10 µM, 2 h): 20 ×10⁻⁶ cm/s
